High-throughput results as filed in PubChem BioAssay.
Scp-1 inhibitor: blocks human Scp-1 phosphatase activity; Q9GZU7; Recombinant Scp1, phosphopeptide, malachite green phosphate absorbance; inhibition, % at 20 µM; hit rate 0.88% among 340,000; AID 493091;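 active means inhibition above about 50% at 20 µM, limit read from the data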
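Test system: SCP-1 phosphatase catalytic domain, residues 76-261 | Compound dosing: One concentration, 20 µM, with 1.0% DMSO | Schedule: 45 min room-temperature reaction, 5 min colour, 30 min stabiliser | Detection: Absorbance at 630 nm | Read-out basis: % inhibition of SCP-1 phosphate liberation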
SUMO1-SIM PPI: alters human SUMO1 binding to SIM partners. hit rate 0.33% among 360,000. inhibition, % at 20 µM. SUMO1 binding to a labelled peptide, TR-FRET, 1 h. P63165; in the data active means inhibition above about 37%
LMPTP block: LMPTP (human) inhibition; P24666; inhibition, % at 20 µM; hit rate 0.22% among 360,000; AID 651560; recombinant LMPTP-A, OMFP fluorogenic substrate, fluorescence intensity;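 active means compounds that cut the enzyme signal by at least half of the control window in the single-dose screen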
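Assay system: LMPTP-A, protein tyrosine phosphatase of low molecular weight / Medium: pH 6.0 Bis-Tris buffer with DTT and Triton X-100 / Schedule: 50 min enzyme reaction at room temperature, protected from light / Measured by: endpoint fluorescence intensity from OMFP dephosphorylation / Read-out basis: % inhibition relative to no-enzyme and uninhibited control wells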
STEP inh: STEP (human) phosphatase inhibition; recombinant STEP, OMFP fluorogenic substrate, fluorescence; inhibition, % at 20 µM; hit rate 0.25% among 360,000; AID 588621;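 active means inhibition at 20 µM, scaled per plate between control wells, above about 37%, limit read from the data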
Target sequence (P54829 whole entry, looked up): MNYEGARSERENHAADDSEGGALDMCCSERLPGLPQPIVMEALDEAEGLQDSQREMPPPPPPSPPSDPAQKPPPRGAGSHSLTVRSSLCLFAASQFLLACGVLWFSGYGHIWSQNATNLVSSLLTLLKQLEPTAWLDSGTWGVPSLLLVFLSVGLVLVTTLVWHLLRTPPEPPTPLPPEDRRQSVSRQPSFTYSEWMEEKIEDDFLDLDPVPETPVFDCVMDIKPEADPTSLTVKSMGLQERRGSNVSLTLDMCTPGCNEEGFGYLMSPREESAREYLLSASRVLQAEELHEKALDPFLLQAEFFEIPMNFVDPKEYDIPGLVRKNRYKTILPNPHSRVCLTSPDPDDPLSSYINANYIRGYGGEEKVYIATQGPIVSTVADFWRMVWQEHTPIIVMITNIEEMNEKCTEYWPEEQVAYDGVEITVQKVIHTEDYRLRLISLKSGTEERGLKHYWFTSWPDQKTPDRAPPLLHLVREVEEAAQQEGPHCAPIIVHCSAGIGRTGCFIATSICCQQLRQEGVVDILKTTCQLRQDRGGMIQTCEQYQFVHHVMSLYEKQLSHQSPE
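Assay system: isolated STEP enzyme. Buffer or medium: pH 6.0 Bis-Tris with DTT and Tween 20. Also added: fluorogenic phosphatase substrate OMFP at 25 µM final. Dosing: 20 µM, 1% DMSO. Timing: 20 min reaction, room temperature, in the dark. Measured by: fluorescence intensity, excitation 480 nm, emission 540 nm. Evaluation: normalized % inhibition.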
DNMT1 inh: DNMT1 (human) enzyme inhibition; hit rate 0.83% among 360,000; P26358; AID 588458; inhibition (reported as % activation of signal), % at 10 µM; DNMT1 molecular beacon, Hinp1I cleavage, fluorescence; in the data active means inhibition above about 50%
DNMT1 confirm: confirmation of human DNMT1 inhibitors; shares compounds with DNMT1 inh; DNMT1 molecular beacon HinP1I cleavage, fluorescence; inhibition, % at 10 µM; hit rate 8% among 2,300;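 active means average inhibition of at least 30% in the single-concentration confirmation test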
DNMT1 interf: counter-screen for DNMT1 inhibitors: spectral interference; DNMT1 molecular beacon spectral interference counterscreen, fluorescence 485/520; AID 602387; shares compounds with DNMT1 inh; activation (fluorescence interference), % at 10 µM; hit rate 1% among 2,300;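 active means activation of at least 30% at 10 µM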;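 further: DNMT1 catalytic domain with a HinP1I cleavage step and a FAM/dabcyl DNA beacon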
Of the large screens only hits and unclear results are named; the others gave an inactive call (follow-up assays come after a bar, where shown). The list is not random: actives were taken first. Their share in the collection is about 1.7%.

CC(C)C(NC(=O)c1ccc2c(c1)OCO2)C(=O)N/N=C/c1cccs1 (centres undefined)	DNMT1 inh 60 | DNMT1 confirm inactive | DNMT1 interf inactive
COc1ccc(NC(=O)COC(=O)c2c3c(nc4ccccc24)CCCC3)cc1	DNMT1 inh 54.6 | DNMT1 confirm inactive | DNMT1 interf inactive
C=CCn1c(C)c(/C=C/c2cc[n+](C)cc2)c2ccccc21	none
CC(C)c1onc(C(=O)NC(C)c2ccccc2)c1[N+](=O)[O-] (centres undefined)	DNMT1 inh 92 | DNMT1 confirm inactive | DNMT1 interf inactive
CC(=O)c1sc2nc(-c3ccco3)ccc2c1N	Scp-1 inhibitor 79, DNMT1 inh 67 | DNMT1 confirm inactive | DNMT1 interf inactive
C/C(CC(=O)Nc1ccccc1C#N)=N\NC(=O)c1ccncc1	DNMT1 inh 82 | DNMT1 confirm inactive | DNMT1 interf inactive
C=CCn1c(SCC(=O)NCC2CCCO2)nc2scc(-c3ccco3)c2c1=O (centres undefined)	none
Cc1cccc(C(=O)Nc2ccccc2C(=O)Nc2ccc(C(=O)O)cc2)c1	none
COc1ccc(C(O)c2nc(-c3ccccc3OC)cs2)cc1 (centres undefined)	none (no result: Scp-1 inhibitor)
O=C(O)/C(=C\c1cccc(F)c1)c1ccc(S(=O)(=O)N2CCCCC2)s1	none
O=C(Cc1c(F)cccc1Cl)NCC(=O)OCc1ccccc1	none
CCOn1c(=O)c(-c2ccccc2)[n+]([O-])c2ccccc21	none
COc1cc(OC)c2ccc(=O)oc2c1C(CCN1CCOCC1)c1ccc2c(c1)OCO2 (centres undefined)	DNMT1 inh 61 | DNMT1 confirm inactive | DNMT1 interf inactive
Cc1cc(C(=O)NNC(=O)/C=C/c2ccco2)c(C)o1	Scp-1 inhibitor 66, DNMT1 inh 88 | DNMT1 confirm inactive | DNMT1 interf inactive
CC(C)N1CCc2c(sc(NC(=S)NC(=O)c3ccccc3)c2C#N)C1	none
COC(=O)[C@H]1C[C@@]2(O)CN(S(=O)(=O)c3ccc(C)cc3)C[C@@]2(OC(=O)NC2CC2)C[C@H]1C(=O)OC	none (no result: Scp-1 inhibitor)
OC(CN1CCOCC1)c1ccc(F)cc1 (centres undefined)	DNMT1 inh 77 | DNMT1 confirm inactive | DNMT1 interf inactive
COc1ccc(C(C(=O)NC2CCCC2)n2c(C3CCN(C(C)=O)CC3)nc3ccccc32)cc1 (centres undefined)	none (no result: Scp-1 inhibitor, STEP inh, DNMT1 inh)
COc1ccc(OC(F)(F)F)cc1CC1(C)C(=O)Nc2ccc(-c3ccsc3)cc21 (centres undefined)	none (no result: Scp-1 inhibitor)
CCOC(=O)C1(CCCc2ccccc2)CCN(C(=O)C2=C(C)OCCO2)CC1	none
COc1ccccc1CC(NC(C)=O)C(=O)NC1CCN(C(=O)Nc2ccccc2F)CC1 (centres undefined)	none
COc1ccc(CNC(=O)[C@H](Cc2ccccc2)NC(=O)CC[C@H]2O[C@@H](n3ccc(=O)[nH]c3=O)[C@H](O)[C@@H]2O)cc1	none (no result: Scp-1 inhibitor)
COc1ccccc1Nc1cc(C)nc(Nc2ccccc2OC)n1	none
CCC1Oc2nc(SC)nnc2-c2ccccc2N1C(=O)c1ccccc1 (centres undefined)	DNMT1 inh 54 | DNMT1 confirm inactive | DNMT1 interf inactive
CCC(=O)Nc1c(C#N)c2nc3ccccc3nc2n1C1CCCCC1	SUMO1-SIM PPI 71.8, DNMT1 inh 93.8 | DNMT1 confirm inactive | DNMT1 interf inactive
Cc1ccc(-c2nc3ccccc3o2)cc1NC(=S)NC(=O)c1cccs1	DNMT1 inh 55 | DNMT1 confirm inactive | DNMT1 interf inactive
CCOC(=O)c1ccc(CNC(=O)C2CCC(=O)N(CCc3ccccc3)C2)o1 (centres undefined)	none
O=C(O)c1ccc2nc(-c3ccco3)c(-c3ccco3)nc2c1	SUMO1-SIM PPI 39.6, DNMT1 inh 99.7 | DNMT1 confirm inactive | DNMT1 interf inactive
CCOC(=O)N1CCC(=NNC(N)=O)C1	none (no result: Scp-1 inhibitor)
Clc1cccc(CNc2ccn3nc(-c4ccccc4Cl)cc3n2)c1	none (no result: Scp-1 inhibitor)
